DENV2 CPE: protects cells from dengue virus 2 cytopathic effect; DENV2-infected cells, cytopathic effect rescue, plate reader; CPE inhibition, % at 9.99 µM; 350,000 tested, 1.7% active; in the data active = CPE inhibition above about 20%, passing the limit was not always enough; inconclusive = no clear call, values can overlap the other calls; tested in BHK-21 cells
ERAP1 inh: ERAP1 (human) enzyme inhibition | inhibition, % at 10.7 µM | recombinant ERAP1, Leu-AMC fluorescence, 60 min | Q9NZ08 | 340,000 tested, 0.15% active | AID 652197;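 active = mean replicate inhibition of at least 30%, or all replicates individually reaching that 30% level; inactive = mean below 30% and not every replicate reaching it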
Target sequence (Q9NZ08 whole entry, looked up): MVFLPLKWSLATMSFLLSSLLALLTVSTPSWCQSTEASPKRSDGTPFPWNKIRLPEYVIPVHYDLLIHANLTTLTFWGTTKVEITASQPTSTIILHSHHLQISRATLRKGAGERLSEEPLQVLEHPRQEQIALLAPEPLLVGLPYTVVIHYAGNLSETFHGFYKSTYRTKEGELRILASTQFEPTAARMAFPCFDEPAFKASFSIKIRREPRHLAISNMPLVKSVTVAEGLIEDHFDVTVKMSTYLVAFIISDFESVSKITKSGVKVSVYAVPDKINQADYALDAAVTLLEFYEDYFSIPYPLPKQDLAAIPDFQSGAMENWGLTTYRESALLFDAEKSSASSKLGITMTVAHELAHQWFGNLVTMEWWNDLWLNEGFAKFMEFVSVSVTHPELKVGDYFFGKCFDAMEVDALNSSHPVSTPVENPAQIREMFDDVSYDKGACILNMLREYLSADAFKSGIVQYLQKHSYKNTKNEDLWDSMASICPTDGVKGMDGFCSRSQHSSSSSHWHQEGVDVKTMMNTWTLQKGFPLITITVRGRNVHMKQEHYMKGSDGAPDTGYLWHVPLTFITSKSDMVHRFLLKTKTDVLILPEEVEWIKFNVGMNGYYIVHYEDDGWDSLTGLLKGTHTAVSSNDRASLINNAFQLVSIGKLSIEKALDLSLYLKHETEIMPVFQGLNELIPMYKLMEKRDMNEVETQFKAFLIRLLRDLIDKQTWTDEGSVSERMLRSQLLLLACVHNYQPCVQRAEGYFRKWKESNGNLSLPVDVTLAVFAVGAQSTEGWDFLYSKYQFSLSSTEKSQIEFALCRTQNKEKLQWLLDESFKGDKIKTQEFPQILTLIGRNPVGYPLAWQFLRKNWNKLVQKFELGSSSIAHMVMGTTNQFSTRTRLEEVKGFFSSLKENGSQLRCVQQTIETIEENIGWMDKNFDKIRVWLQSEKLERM
E-sel inducer: induces E-selectin expression in human endothelial cells; P16581; HUVEC E-selectin immunofluorescence imaging; normalized: neutral wells 0, TNF-alpha wells 100; activation, % at 7.58 µM; 260,000 tested, 0.37% active;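 active = mean E-selectin-positive cell signal at least 10% of the positive control, reached in at least 60% of replicates, without over 20% cell loss; inconclusive = no rule given, readout overlaps actives, possibly toxicity-flagged; inactive = the rest, including those meeting only one limit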
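Read-out: % PE-positive cells | Test system: HUVEC | Doses: One compound dose added by pin transfer | Buffer or medium: EGM-2 over gelatin coat | Signal: Immunofluorescence imaging | Benchmarks: TNF-alpha, DMSO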
FGF22 binding: binders of recombinant human FGF22 by thermal shift | Q9HCT0 | SYPRO orange fluorescence; percent of sucrose octasulfate shift, DMSO zero | activity (Tm shift, normalised), % at 9.99 µM | 340,000 tested, 1.5% active | AID 651658;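 active = mean Tm shift, scaled 0 neutral to 100 positive control, at about 1.3% or above, every replicate too, limit read from the data; inconclusive = no clear call, values can overlap the other calls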
F508del corr: correctors of CFTR F508del function in bronchial epithelial cells. CFBE cells, YFP halide quenching; stimulated with forskolin plus potentiator P3; % fluorescence drop versus neutral controls. activity (quench increase), % at 7.58 µM. 350,000 tested, 0.36% active. AID 720511;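 active = mean added fluorescence quench of at least 8% versus neutral control, with both replicates also reaching 8%; inconclusive = only one of the mean or replicate conditions met; inactive = mean below 8% and not both replicates reaching 8%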;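 note: cells transiently co-express mutant CFTR-F508del with the halide-sensitive YFP; corrector assay measuring rescue of mutant channel to the surface after 24 h compound exposure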
Numbers stand for hits; - = inactive; ? = inconclusive; . = not tested or not shown. Shown are actives, neighbours in structure and some others; about 3.7% of the full set was active somewhere.

SMILES	DENV2 CPE	ERAP1 inh	E-sel inducer	FGF22 binding	F508del corr
Cc1ccc(S(=O)(=O)N(C)C[C@H]2Oc3ccc(NC(=O)CCC(F)(F)F)cc3C(=O)N([C@H](C)CO)C[C@@H]2C)cc1	29	-	-	-	-
CCC(=O)Nc1ccc2c(c1)C(=O)N(C)C[C@H](OC)[C@H](C)CN(C(=O)CN(C)C)[C@@H](C)CO2	.	.	-	.	-
CC(C)c1ccc(/C=N/NC(=O)c2cccc(S(=O)(=O)N3CCOCC3)c2)cc1	-	-	-	44	-
COc1ccc(S(=O)(=O)N(C)C[C@@H]2OCCCC[C@@H](C)Oc3ccc(N(C)C)cc3C(=O)N([C@H](C)CO)C[C@H]2C)cc1	-	-	-	-	-
Cc1noc(C)c1COc1ccccc1C(=O)N1CCN(S(=O)(=O)c2ccc(F)c(F)c2)CC1	-	-	94	-	-
COC(=O)CC/C(=N/Nc1ccc(Cl)c(Cl)c1)C(=O)OC	-	-	-	43	-
CO[C@H]1CN(C)C(=O)c2ccc(NC(=O)c3cc(C)on3)cc2OC[C@@H](C)N(C)C[C@@H]1C	20.9	-	-	-	-
COC(=O)c1cc(S(=O)(=O)NCC2CCN(CCc3cccs3)CC2)c[nH]1	-	-	226	-	-
COC(=O)c1c(C)[nH]c(O)c1C=Nc1ccc(Oc2ccccc2)cc1	-	-	.	44	-
C[C@H](CO)N1C[C@H](C)[C@H](CN(C)Cc2ccc3c(c2)OCO3)Oc2ccc(NC(=O)Cn3cnnn3)cc2C1=O	-	-	39	-	-
O=S(=O)(Nc1cccc(S(=O)(=O)N2CCCC2)c1)c1cccs1	-	-	115.6	43.2	-
Cc1ccccc1-c1cc(C(=O)NCc2cccs2)nn1CC1CC(c2cccc([N+](=O)[O-])c2)=NO1 (configuration not stated)	-	.	-	-	-
C[C@@H]1CN([C@@H](C)CO)C(=O)c2cc(NS(=O)(=O)c3ccccc3)ccc2O[C@@H]1CN(C)S(C)(=O)=O	-	-	-	-	-
CCN1C(Nc2ccccc2)=NC[C@@H]1CC(C)C	22	-	-	-	-
C[C@H]1CN([C@@H](C)CO)C(=O)c2cc(NC(=O)c3ccncc3)ccc2O[C@H]1CN(C)C(=O)NC1CCCCC1	-	-	.	-	-
Fc1cccc(NC(=S)NCCc2ccccc2)c1	-	-	-	1.7	-
CCOc1ccc(CCN2C(=O)C(=O)N([C@@H](CC(C)C)CN3CCC[C@H]3CN3C(=O)C(=O)NC[C@@H]3CC(C)C)C[C@@H]2Cc2ccc(O)cc2)cc1	-	-	-	-	-
C=CCN1Cc2ccccc2C[C@@]2(COC(c3ccc(OCCCO)cc3)=N2)C1=O	23.7	-	.	-	-
C[C@@H]1CN([C@H](C)CO)C(=O)c2cc(NC(=O)CCCCCC(=O)Nc3ccccc3N)ccc2O[C@@H]1CN(C)S(=O)(=O)c1ccccc1	-	.	-	-	-
C[C@H]1CN([C@@H](C)CO)C(=O)c2cc(NC(=O)Cn3cnnn3)ccc2O[C@H]1CN(C)S(=O)(=O)c1ccccc1	-	-	36.0	-	-
C[C@H](NC(=O)[C@H]1[C@H](CO)[C@H]2Cn3c(cccc3=O)[C@@H]1N2Cc1cccnc1)c1ccccc1	81	-	-	-	-
CCCNC(=O)C[C@@H]1CC[C@H]2[C@@H](COc3ccc(NC(=O)c4cccc(C(F)(F)F)c4)cc3C(=O)N2C)O1	24.1	-	-	-	-
CCCN1C[C@@H](C)[C@@H](OC)CN(C)C(=O)c2cc(NC(=O)CC(F)(F)F)ccc2OC[C@@H]1C	56	-	-	-	-
Cc1ccc(S(=O)(=O)N(C)C[C@H]2OCCCC[C@H](C)Oc3ccc(NS(C)(=O)=O)cc3C(=O)N([C@H](C)CO)C[C@H]2C)cc1	-	-	-	-	-
O=C(CCCCn1ccc(=O)[nH]c1=O)Nc1ccc(O)c(C(=O)O)c1	-	-	-	43.1	-
SMILES	DENV2 CPE	ERAP1 inh	E-sel inducer	FGF22 binding	F508del corr
O=Cc1ccc([B-](F)(F)F)o1	-	-	-	-	-
CO[C@H]1CN(C)C(=O)c2ccc(NC(=O)C3CC3)cc2OC[C@H](C)N(C(=O)c2ccccc2)C[C@H]1C	-	-	-	-	-
CCC1(c2ccccc2)NC(=O)N(CC(=O)Nc2ccccc2N2CCCCC2)C1=O (configuration not stated)	-	-	-	-	-
S=P(N1CC1)(N1CC1)N1CC1	42	53	-	-	-
CC(C)NC(=O)N(C)C[C@@H]1Oc2ccc(NC(=O)Cn3cnnn3)cc2CC(=O)N([C@@H](C)CO)C[C@H]1C	-	-	66.3	-	-
Cc1ccccc1-c1cc(C(=O)NCc2cccc(C(F)(F)F)c2)nn1CC1CC(c2cccc([N+](=O)[O-])c2)=NO1 (configuration not stated)	49	-	.	-	-
